Experimental data: ChEMBL document CHEMBL2034857, “Discovery of the macrocycle (9E)-15-(2-(pyrrolidin-1-yl)ethoxy)-7,12,25-trioxa-19,21,24-triaza-tetracyclo[18.3.1.1(2,5).1(14,18)]hexacosa-1(24),2,4,9,14(26),15,17,20,22-nonaene (SB1578), a potent inhibitor of janus kinase 2/fms-like tyrosine kinase-3 (JAK2/FLT3) for the treatment of rheumatoid …” (J Med Chem, 2012); call rule not given here

Assays:
[1] = Tmax in Wistar rat at 50 mg/kg, po; type: ADME, organism-based; set-up: dose 50 mg/kg, route oral; conditions: in vivo
Method in brief: (§1)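 Single oral dose by gavage as suspension in 0.5% methylcellulose/0.1% Tween 80 (mouse, rat, monkey) or in gelatin capsules (dog). Serial blood samples taken from 0 to 24 h into K3EDTA tubes; plasma stored at −70 °C until analysis. Parameters derived by noncompartmental methods. Rat, dog and monkey n = 3; mouse values estimated from mean concentration-time data, n = 3 mice per time point.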

[2] = Apparent permeability from apical to basal side of human Caco2 cells at 10 uM after 120 mins by LC-MS/MS analysis; type: ADME, cell-based; conditions: Caco-2
Method in brief: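 Caco-2 monolayers (passage 40–60) seeded at 1 × 10⁵ cells/cm² and used on day 20; 10 μM compound (1% DMSO final) in HBSS pH 7.4 with 25 mM HEPES and 4.45 mM glucose, 120 min at 37 °C, 5% CO2. Both directions run in duplicate, quantified by LC-MS/MS; lucifer yellow checks monolayer integrity.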

[3] = Cmax in beagle dog at 5 mg/kg, po; type: ADME, organism-based, Canis lupus familiaris; set-up: dose 5 mg/kg, route oral; conditions: in vivo
Method in brief: (§2)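 Single oral gavage at 50 (mouse, rat), 5 (dog) or 20 (monkey) mg/kg; rodents and monkeys received suspensions in 0.5% methylcellulose/0.1% Tween 80, dogs gelatin capsules. Serial blood taken 0–24 h into K3EDTA, plasma stored at −70 °C. Parameters estimated by noncompartmental analysis, n = 3 per species (mouse values from mean concentration–time data, 3 mice per time point).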

[4] = Plasma protein binding in mouse at 1000 ng/mL by equilibrium dialysis; type: ADME, cell-free; conditions: read-out: PPB (converted)
Method in brief: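 Equilibrium dialysis of plasma (mouse, rat, dog, monkey, human) spiked to 1000 ng/mL final against PBS, 4 h at 37 °C; buffer side extracted with MTBE in triplicate and analyzed by LC-MS/MS.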

[5] = Antiproliferative activity against human SET2 cells expressing JAK2 V617F mutan; type: functional, cell-based; conditions: SET-2
[6] = molecular target: T1, Cytochrome P450 2D6 (Homo sapiens, UniProt P10635); assay: Inhibition of CYP2D6 in human liver microsomes using dextromethorphan as substrate by fluorescence detection assay; type: ADME, Microsome
Method in brief: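 Seven-point concentration series (0.001, 0.01, 0.1, 1.0, 5, 10 and 25 μM) incubated with human liver microsomes. IC50 is the concentration giving 50% inhibition, calculated from the decrease in metabolite formation relative to vehicle control.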

[7] = AUC (0 to infinity) in rhesus monkey at 20 mg/kg, po; type: ADME, organism-based, Macaca mulatta; set-up: time infinity, dose 20 mg/kg, route oral; conditions: plasma; method in brief: as §2
[8] = molecular target: Non-receptor tyrosine-protein kinase TYK2 (Homo sapiens, UniProt P29597); assay: Inhibition of TYK2
[9] = Oral bioavailability in BALB/c nude mouse at 50 mg/kg; type: ADME, organism-based; conditions: in vivo; method in brief: as §2
[10] = Efflux ratio of apparent permeability across human Caco2 cells at 10 uM after 120 mins by LC-MS/MS analysis; type: ADME, cell-based; conditions: Caco-2
Method in brief: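 Caco-2 monolayers (passage 40–60) seeded at 1 × 10⁵ cells/cm², used on day 20; HBSS pH 7.4 with 25 mM HEPES and 4.45 mM glucose, 37 °C, 5% CO₂; 10 μM final (1% DMSO) dosed apical or basolateral, 120 min; both compartments quantified by LC-MS/MS; duplicate; reference compounds as controls; monolayer integrity by lucifer yellow permeation.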

[11] = molecular target: Cytochrome P450 2C19 (Homo sapiens, UniProt P33261); assay: Inhibition of CYP2C19 in human liver microsomes using omeprazole as substrate by LC-MS/MS analysis; type: ADME, Microsome
[12] = Terminal half life in beagle dog at 5 mg/kg, po; type: ADME, organism-based, Canis lupus familiaris; set-up: dose 5 mg/kg, route oral; conditions: in vivo, read-out: beta t1/2 (converted); method in brief: as §1
[13] = molecular target: Cytochrome P450 2C9 (Homo sapiens, UniProt P11712); assay: Inhibition of CYP2C9 in human liver microsomes using diclofenac as substrate by LC-MS/MS analysis; type: ADME, Microsome
[14] = Thermodynamic solubility of the compound at pH 7; type: physicochemical; conditions: buffer, read-out: Therm_solubility
Method in brief: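 The citrate salt (~5 mg) was made up at 5 mg/mL in pH-buffered solution, in triplicate. It was shaken 24 h at 600 rpm at room temperature, filtered (0.4 μm) and the final pH recorded. The filtrate was diluted in acetonitrile/water (1:1), centrifuged and quantified by HPLC-UV. Two determinations were made on two different batches.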

[15] = Oral bioavailability in beagle dog at 5 mg/kg; type: ADME, organism-based, Canis lupus familiaris; conditions: in vivo; method in brief: as §2
[16] = molecular target: Voltage-gated inwardly rectifying potassium channel KCNH2 (Homo sapiens, UniProt Q12809); assay: Displacement of dofetilide from human ERG
[17] = Tmax in beagle dog at 5 mg/kg, po; type: ADME, organism-based, Canis lupus familiaris; set-up: dose 5 mg/kg, route oral; conditions: in vivo; method in brief: as §1
[18] = molecular target: Cyclin-dependent kinase 9 (Homo sapiens, UniProt P50750); assay: Inhibition of CDK9
[19] = molecular target: Cytochrome P450 3A4 (Homo sapiens, UniProt P08684); assay: Induction of CYP3A4 in human liver microsomes; type: ADME, Microsome
[20] = Tmax in rhesus monkey at 20 mg/kg, po; type: ADME, organism-based, Macaca mulatta; set-up: dose 20 mg/kg, route oral; conditions: in vivo; method in brief: as §1
[21] = molecular target: Cyclin-dependent kinase 2 (Homo sapiens, UniProt P24941); assay: Inhibition of recombinant CDK2 using RbING as substrate after 2 hrs by luminometric assay
[22] = molecular target: T1, Cytochrome P450 2D6; assay: Inhibition of CYP2D6 in human liver microsomes using dextromethorphan as substrate by LC-MS/MS analysis; type: ADME, Microsome

T1 sequence (P10635 whole entry): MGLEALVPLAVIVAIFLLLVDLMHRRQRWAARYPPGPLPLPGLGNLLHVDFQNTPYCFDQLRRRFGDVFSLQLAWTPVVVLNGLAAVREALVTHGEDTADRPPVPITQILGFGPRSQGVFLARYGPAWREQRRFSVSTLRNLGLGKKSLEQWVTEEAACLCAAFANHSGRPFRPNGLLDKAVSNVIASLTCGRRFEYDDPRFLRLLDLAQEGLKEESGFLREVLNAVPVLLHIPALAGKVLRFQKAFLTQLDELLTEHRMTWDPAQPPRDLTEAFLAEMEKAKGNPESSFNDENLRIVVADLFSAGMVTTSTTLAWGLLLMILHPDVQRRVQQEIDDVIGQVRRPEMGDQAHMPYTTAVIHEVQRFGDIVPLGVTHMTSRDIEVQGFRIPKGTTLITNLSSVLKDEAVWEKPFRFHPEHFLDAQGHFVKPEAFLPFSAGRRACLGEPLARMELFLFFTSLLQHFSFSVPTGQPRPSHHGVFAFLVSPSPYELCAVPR
Sequence of Cytochrome P450 2C9 (P11712 whole entry): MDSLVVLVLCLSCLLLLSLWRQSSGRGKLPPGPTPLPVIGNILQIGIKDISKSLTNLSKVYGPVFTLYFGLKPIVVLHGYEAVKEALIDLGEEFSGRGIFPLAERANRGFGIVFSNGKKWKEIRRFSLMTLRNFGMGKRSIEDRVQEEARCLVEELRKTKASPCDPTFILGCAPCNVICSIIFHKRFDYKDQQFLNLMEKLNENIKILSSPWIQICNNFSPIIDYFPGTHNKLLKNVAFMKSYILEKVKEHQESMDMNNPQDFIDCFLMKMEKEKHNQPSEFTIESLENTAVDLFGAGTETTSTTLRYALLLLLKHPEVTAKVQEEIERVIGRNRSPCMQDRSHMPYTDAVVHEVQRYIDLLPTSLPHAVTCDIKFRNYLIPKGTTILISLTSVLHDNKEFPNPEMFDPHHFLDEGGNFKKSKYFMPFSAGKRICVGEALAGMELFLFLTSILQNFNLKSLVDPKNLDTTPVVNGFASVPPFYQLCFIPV
Sequence of Non-receptor tyrosine-protein kinase TYK2 (P29597 whole entry): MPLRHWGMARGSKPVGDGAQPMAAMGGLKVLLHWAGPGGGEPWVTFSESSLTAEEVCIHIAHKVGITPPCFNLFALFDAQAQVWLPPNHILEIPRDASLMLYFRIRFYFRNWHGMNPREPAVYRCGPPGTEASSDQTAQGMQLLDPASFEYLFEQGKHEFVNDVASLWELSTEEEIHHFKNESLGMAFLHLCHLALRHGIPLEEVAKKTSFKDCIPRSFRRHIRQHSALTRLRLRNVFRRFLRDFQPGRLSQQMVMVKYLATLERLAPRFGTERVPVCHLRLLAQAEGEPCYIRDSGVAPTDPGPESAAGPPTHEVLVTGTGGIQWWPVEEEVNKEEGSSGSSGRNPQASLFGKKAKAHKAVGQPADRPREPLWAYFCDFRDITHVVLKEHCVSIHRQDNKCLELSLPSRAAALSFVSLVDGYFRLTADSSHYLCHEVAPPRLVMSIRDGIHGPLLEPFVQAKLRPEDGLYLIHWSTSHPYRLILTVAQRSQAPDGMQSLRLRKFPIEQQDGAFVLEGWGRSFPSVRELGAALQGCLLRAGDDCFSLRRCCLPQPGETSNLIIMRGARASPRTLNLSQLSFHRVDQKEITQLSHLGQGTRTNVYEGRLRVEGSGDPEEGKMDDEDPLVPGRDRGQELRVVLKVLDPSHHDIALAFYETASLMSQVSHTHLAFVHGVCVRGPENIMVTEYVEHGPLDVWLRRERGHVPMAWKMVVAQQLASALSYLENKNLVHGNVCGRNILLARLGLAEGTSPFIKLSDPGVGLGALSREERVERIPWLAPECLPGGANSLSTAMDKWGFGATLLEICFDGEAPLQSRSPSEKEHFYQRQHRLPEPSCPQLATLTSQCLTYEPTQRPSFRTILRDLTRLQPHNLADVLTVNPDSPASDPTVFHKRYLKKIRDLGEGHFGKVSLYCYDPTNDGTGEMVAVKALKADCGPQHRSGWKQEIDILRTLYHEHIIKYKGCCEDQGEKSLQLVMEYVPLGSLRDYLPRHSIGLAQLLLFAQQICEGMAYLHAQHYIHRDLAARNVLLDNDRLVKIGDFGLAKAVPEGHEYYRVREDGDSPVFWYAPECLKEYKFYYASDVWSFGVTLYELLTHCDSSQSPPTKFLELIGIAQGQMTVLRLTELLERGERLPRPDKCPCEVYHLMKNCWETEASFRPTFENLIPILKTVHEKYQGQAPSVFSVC
Sequence of Cytochrome P450 2C19 (P33261 whole entry): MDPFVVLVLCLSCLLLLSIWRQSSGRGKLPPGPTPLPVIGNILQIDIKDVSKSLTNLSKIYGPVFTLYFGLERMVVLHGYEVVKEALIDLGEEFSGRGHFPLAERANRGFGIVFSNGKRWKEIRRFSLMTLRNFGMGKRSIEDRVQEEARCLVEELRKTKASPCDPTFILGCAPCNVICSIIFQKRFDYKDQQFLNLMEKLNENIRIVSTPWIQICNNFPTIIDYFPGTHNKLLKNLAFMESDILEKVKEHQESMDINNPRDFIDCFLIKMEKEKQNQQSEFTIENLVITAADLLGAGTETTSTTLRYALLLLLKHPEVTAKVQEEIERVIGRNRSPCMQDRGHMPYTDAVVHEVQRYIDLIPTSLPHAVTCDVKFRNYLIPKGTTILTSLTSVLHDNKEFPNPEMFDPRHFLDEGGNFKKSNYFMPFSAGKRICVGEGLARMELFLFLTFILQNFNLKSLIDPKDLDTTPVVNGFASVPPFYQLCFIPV
Sequence of Cyclin-dependent kinase 9 (P50750 whole entry): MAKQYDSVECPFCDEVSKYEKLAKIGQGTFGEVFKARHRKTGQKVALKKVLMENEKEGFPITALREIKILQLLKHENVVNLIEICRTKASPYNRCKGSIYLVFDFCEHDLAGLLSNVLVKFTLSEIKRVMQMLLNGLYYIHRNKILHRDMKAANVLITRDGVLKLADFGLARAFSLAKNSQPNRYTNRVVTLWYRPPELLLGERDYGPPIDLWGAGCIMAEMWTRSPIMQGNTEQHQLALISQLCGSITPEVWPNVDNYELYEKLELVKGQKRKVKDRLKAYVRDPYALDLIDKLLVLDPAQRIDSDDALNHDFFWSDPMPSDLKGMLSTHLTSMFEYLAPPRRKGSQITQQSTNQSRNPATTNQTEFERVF
Sequence of Cytochrome P450 3A4 (P08684 whole entry): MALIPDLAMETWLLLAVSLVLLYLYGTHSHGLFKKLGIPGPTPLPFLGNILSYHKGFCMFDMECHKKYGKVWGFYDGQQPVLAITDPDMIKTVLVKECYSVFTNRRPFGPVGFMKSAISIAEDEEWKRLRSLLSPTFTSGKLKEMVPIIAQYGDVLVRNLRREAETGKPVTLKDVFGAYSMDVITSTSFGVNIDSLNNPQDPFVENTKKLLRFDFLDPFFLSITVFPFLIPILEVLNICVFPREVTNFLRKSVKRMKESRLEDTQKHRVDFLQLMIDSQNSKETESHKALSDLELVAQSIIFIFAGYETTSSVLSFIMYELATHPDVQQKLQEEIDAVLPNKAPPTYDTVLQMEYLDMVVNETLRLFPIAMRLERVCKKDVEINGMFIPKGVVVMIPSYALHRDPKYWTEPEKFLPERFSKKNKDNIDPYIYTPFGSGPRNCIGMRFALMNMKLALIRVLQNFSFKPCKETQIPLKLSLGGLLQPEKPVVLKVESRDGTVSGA
Sequence of Voltage-gated inwardly rectifying potassium channel KCNH2 (Q12809 whole entry): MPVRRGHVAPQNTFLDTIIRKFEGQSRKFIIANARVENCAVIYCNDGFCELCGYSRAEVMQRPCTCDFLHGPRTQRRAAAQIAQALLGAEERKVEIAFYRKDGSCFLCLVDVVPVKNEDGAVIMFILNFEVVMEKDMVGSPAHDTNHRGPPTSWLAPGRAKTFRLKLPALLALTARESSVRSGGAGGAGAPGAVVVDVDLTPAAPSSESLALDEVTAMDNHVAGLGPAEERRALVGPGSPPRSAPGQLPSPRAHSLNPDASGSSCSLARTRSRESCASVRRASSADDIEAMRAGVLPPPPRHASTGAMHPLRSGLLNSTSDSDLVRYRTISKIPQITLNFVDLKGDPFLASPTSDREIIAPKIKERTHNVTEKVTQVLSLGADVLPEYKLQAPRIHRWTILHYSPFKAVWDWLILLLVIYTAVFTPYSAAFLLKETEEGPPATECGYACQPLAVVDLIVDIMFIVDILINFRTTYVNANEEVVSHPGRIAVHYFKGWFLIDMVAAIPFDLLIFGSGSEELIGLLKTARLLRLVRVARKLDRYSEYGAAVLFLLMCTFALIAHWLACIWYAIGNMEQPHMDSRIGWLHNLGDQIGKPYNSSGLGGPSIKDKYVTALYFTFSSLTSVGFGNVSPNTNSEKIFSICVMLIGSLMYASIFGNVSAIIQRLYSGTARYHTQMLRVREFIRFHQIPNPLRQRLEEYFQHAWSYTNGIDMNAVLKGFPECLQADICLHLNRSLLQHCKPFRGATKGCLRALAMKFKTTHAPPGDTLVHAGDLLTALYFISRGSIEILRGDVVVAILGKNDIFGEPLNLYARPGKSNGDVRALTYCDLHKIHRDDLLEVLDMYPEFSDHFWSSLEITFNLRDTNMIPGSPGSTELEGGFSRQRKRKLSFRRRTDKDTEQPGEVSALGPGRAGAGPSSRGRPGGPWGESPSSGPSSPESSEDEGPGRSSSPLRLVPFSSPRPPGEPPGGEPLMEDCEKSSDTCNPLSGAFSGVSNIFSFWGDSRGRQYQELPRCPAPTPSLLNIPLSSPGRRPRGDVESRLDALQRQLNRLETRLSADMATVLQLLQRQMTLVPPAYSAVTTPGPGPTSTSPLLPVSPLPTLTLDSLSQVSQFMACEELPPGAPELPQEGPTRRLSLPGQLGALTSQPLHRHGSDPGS

With `C1=C2COC/C=C/COCc3cc(ccc3OCCN3CCCC3)Nc3nccc(n3)C(=C1)O2` (mixture of isomers) [CT-1578] the Tmax [1] was 2.3 h, the Papp A→B at 2 h, 10 µM [2] was 24.8 ×10⁻⁶ cm/s and the Cmax [3] was 27 ng/mL. It also gave a fraction unbound at 1000 ng/mL [4] of 0.127, an IC50 [5] of 0.246 µM and an IC50 [6] greater than 10 µM. For the same compound, the AUC(0-inf) [7] was 7590 ng·h/mL, the IC50 [8] was 0.23 µM and the bioavailability [9] was 34%. It also gave an efflux ratio at 2 h, 10 µM [10] of 1.1, an IC50 [11] of 1.4 µM and a half-life [12] of 1.5 h. For the same compound, the IC50 [13] was greater than 10 µM, the solubility thermodynamic [14] was 880 µg/mL and the bioavailability [15] was 6%. The IC50 [16] was greater than 10 µM, the Tmax [17] was 3 h and the IC50 [18] was 0.036 µM. For the same compound, the Activity [19] was “Not Active”, the Tmax [20] was 2 h and the IC50 [21] was 7 µM. For the same compound, the IC50 [22] was greater than 10 µM.
